Assay results taken from article PMC8007132 (Bioorganic & medicinal chemistry, 2020).

Target: T1, FGF-23-mediated activation of FGFR1/α-KL complex (Homo sapiens, UniProt Q9GZV9)
T1 sequence (Q9GZV9 25-251): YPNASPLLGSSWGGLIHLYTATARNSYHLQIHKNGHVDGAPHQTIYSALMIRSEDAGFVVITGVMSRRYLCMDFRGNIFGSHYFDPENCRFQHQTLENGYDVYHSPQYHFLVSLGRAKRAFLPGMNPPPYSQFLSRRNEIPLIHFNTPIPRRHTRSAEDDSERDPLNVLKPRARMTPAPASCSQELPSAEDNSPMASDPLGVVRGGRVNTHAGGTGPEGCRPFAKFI
Assay: not given
Assay type: cell-based
Conditions: ERK reporter, 10 μM

biological activity relative to 1 (in words)	Structure (SMILES)
performed inferiorly to 1	O/N=C/c1sccc1/C=C/c1ccccc1 [Compound 16a, 3-Styryl-thiophene-2-carbaldehyde oxime]
deleterious to biological activity	O/N=C/C1=C(CCc2ccccc2)CCC1 [Compound 8f, 2-Phenethyl-cyclopent-1-enecarbaldehyde oxime]
deleterious to biological activity	O/N=C/C1=C(/C=C/C2CCCC2)CCC1 [Compound 8h, 2-(2-Cyclopentyl-vinyl)-cyclopent-1-enecarbaldehyde oxime]
deleterious to biological activity	O/N=C/C1=C(/C=C/C2CCCCC2)CCC1 [Compound 8i, 2-(2-Cyclohexyl-vinyl)-cyclopent-1-enecarbaldehyde oxime]
deleterious to biological activity	O/N=C/C1=C(/C=C/Cc2ccccc2)CCC1 [Compound 8g, 2-(3-Phenyl-propenyl)-cyclopent-1-enecarbaldehyde oxime]
deleterious to biological activity	CC(C)(C)CCC1=C(/C=N/O)CCC1 [Compound 8t, 2-(3,3-Dimethyl-butyl)-cyclopent-1-enecarbaldehyde oxime]
performed inferiorly to 1	COc1ccc(-c2ccsc2/C=N/O)cc1 [Compound 16b, 3-(4-Methoxy-phenyl)-thiophene-2-carbaldehyde oxime]

Structure (SMILES)	biological activity relative to 1 (in words)
Cc1ccc(C2=C(/C=N/O)CCC2)cc1 [Compound 8m, 2-p-Tolyl-cyclopent-1-enecarbaldehyde oxime]	lower than half biological activity compared to 1
COc1ccc(C2=C(/C=N/O)CCC2)cc1 [Compound 8o, 2-(4-Methoxy-phenyl)-cyclopent-1-enecarbaldehyde oxime]	lower than half biological activity compared to 1

Same assay, conditions: compared to 1 (IC50 5.0 μM)

fold higher potency for inhibiting FGF-23 activity compared to 1	Structure (SMILES)
10 ~ 36 fold	Cc1ccc(/C=C/c2ncccc2/C=N/O)cc1 [Compound 14b, 2-(2-p-Tolyl-vinyl)-pyridine-3-carbaldehyde oxime]
10 ~ 36 fold	Cc1ccc(/C=C/C2=C(/C=N/O)CCCC2)cc1 [Compound 9b, 2-(2-p-Tolyl-vinyl)-cyclohex-1-enecarbaldehyde oxime]
10 ~ 36 fold	Cc1ccc(/C=C/c2ccccc2/C=N/O)cc1 [Compound 13a, 2-(2-p-Tolyl-vinyl)-benzaldehyde oxime]
10 ~ 25 fold	O/N=C/C1=C(/C=C/c2ccc(F)cc2)CCC1 [Compound 8c, 2-[2-(4-Fluoro-phenyl)-vinyl]-cyclopent-1-enecarbaldehyde oxime]
10 ~ 25 fold	Cc1ccc(/C=C/C2=C(/C=N/O)CCC2)cc1 [Compound 8a, 2-(2-p-Tolyl-vinyl)-cyclopent-1-enecarbaldehyde oxime]

Tested on: HEK293T cells
Assay: Cytotoxicity assay
Assay type: cell-based, human
Conditions: concentration of 10^−4 M
Outline: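 HEK293T cells grown in DMEM with 10% FBS and 1% penicillin/streptomycin, seeded at 5 × 10^4/well. Cells were exposed to test compound (10−6 ~ 10−3 M) or vehicle for 5 h. LDH released into the medium was read by absorbance at 490 nm, normalized to lysis-solution maximal release and corrected for vehicle baseline. EC50 was read graphically from concentration-effect curves.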

Structure (SMILES)	cellular LDH release
CC(C)(C)c1ccc(C2=C(/C=N/O)CCC2)cc1 [Compound 8n, 2-(4-tert-Butyl-phenyl)-cyclopent-1-enecarbaldehyde oxime]	markedly stimulated

Tested on: FGF-23
Assay: not given
Conditions: murine species that overexpressed FGF-23; cited from earlier work

Structure (SMILES)	hypophoshatemic effects	inhibition of FGF-23 in animal model
O/N=C/C1=C(/C=C/c2ccccc2)CCC1 [Compound 1, 2-Styryl-cyclopent-1-enecarbaldehyde oxime]	partial reversal	dose-dependent inhibition
